MPTP inh = mitochondrial permeability transition pore inhibitors, primary screen, biochemical, isolated mouse mitochondria, absorbance. inhibition, % at 10 µM. 1.4% of 360,000 active. Ca2+ swelling absorbance, 30 min;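 active means inhibition of 50% or more, scaled per plate between neutral and stimulator controls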;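 further: 0% = DMSO wells given calcium and 100% = 1 mM EGTA wells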
TbMetRS inhib = T. brucei MetRS inhibitors, primary screen, biochemical, luminescence | methionyl-tRNA synthetase (Trypanosoma brucei brucei) | purified T. brucei MetRS, ATP depletion, Kinase-Glo luminescence | inhibition, % at 11.9 µM | 0.4% of 360,000 active;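 active means inhibition above a per-plate cutoff of the control wells' mean inhibition plus 3 SD, cut at about 5.5% in these data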;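 further: 0% = DMSO wells median and 100% = median of wells with control inhibitor compound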
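Material: parasite MetRS enzyme / Replication: singlicate, one well per compound / Signal: luminescence of leftover ATP / Schedule: 2 h aminoacylation at 25 °C after 15 min preincubation / Medium: HEPES-MgCl2-KCl buffer plus DTT, spermine, BSA, pyrophosphatase / Doses: 11.9 µM single point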
NR3A LBD binder = binders of NR3A ligand-binding domain, primary screen, biophysical, differential scanning fluorimetry, uHTS; Glutamate receptor ionotropic, NMDA 3A (GRIN3A) ligand-binding domain; Tm shift relative to glycine control, % at 25 µM; NR3A LBD differential scanning fluorimetry, Tm shift; 0% = protein alone, 100% = glycine-bound protein; 2.5% of 340,000 active;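 active means melting temperature shift of at least 10% of the positive control shift, at one fixed dose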
EBV gp42 inh = Epstein-Barr virus gp42 inhibitors, primary screen, biochemical, uHTS, fluorescence polarization; Glycoprotein 42 (Epstein-Barr virus (strain AG876)), Q1HVG2; Fluorescence polarization binding assay, mP read-out; inhibition, % (tested at 21.74 µM); 0.42% of 220,000 active; AID 1085, 2008; in the data active means inhibition above about 50%
Target sequence (Q1HVG2 whole entry, looked up): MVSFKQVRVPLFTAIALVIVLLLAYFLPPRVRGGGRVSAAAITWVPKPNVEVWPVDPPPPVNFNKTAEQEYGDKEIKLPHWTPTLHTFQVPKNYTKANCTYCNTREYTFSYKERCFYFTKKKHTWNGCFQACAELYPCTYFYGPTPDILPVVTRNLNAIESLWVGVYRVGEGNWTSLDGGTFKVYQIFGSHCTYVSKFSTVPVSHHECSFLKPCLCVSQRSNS
WT yeast gro inh = growth inhibition of WT strain, primary screen, mitochondrial fusion inhibitor project, WT and mutant strains, chemical genetic; 2.1% of 190,000 active; mitochondrial fusion phenotypic screen; inhibition, % at 10 µM; in the data active means inhibition above about 58%; tested in S. cerevisiae
CHOP inh = inhibitors of CHOP promoter induction, primary screen, cell-based, unfolded protein response, luciferase reporter | 3.8% of 220,000 active | CHO-K1 CHOP-promoter luciferase, tunicamycin-induced, 15-18 h | inhibition, % at 10 µM;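 active means compounds that reduced the stress-induced luciferase reporter signal by more than about 70% of percent inhibition, limit read from the data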;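 further: 0% = tunicamycin plus vehicle and 100% = wells without tunicamycin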
Numbers without * were called inactive; x = no result given. Most compounds without a hit are left out; they make up all but 6.4% or so of the library.

SMILES | MPTP inh | TbMetRS inhib | NR3A LBD binder | EBV gp42 inh | WT yeast gro inh | CHOP inh
CNC(=O)c1nc(C)n(-c2ccc(Cl)cc2Cl)n1 | -1 | 0 | 2 | -9 | -17 | 5
OC12CCCCC1C(c1ccc3c(c1)OCO3)N(Cc1cccc(F)c1)CC2 (stereo not given) | -1 | -1 | 0 | -10 | 12 | 61
Cc1cc(C2=NNC(=NC3CCCCC3)SC2)c(C)n1-c1c(C)n(C)n(-c2ccccc2)c1=O | 1 | 0 | -2 | -3 | -4 | 42
O=C(NC(=S)NCCc1ccccn1)c1ccco1 | 0 | 0 | 244* | -2 | -7 | -8
Cn1c(=O)c2c(nc(SCCCC#N)n2Cc2c(F)cccc2Cl)n(C)c1=O | -3 | 1 | 0 | -11 | 12 | -7
COc1ccc(C2CC(c3ccc(Br)cc3)=NN2C(=O)c2cccnc2)cc1 (stereo not given) | 1 | 0 | 3 | -5 | 64* | 53
C[C@@H](CSc1ccc(Br)cc1)CN1CC[C@H](C(C)(C)C)CCC1=O | -1 | 0 | 10* | x | x | x
Cc1cc(NS(=O)(=O)c2ccc(NC(=O)c3oc4ccccc4c3C)cc2)no1 | -1 | 0 | 14* | -15 | 9 | 13
CCCc1nn(C)c(C(=O)Nc2cccc3ccccc23)c1Cl | 4 | 0 | 12* | 1 | 1 | 24
Cc1ccc(NC(=S)N2CCC(NC(=O)c3ccccc3)CC2)cc1 | -1 | 0 | 1 | x | x | x
Nc1nonc1-n1nnc(C(=O)N/N=C/c2ccccc2Cl)c1COc1ccc(F)cc1 | 9 | -1 | 23* | -12 | x | 35
O=C(Nc1cccc(Cl)c1)OCCOCCOC(=O)Nc1cccc(Cl)c1 | 1 | 0 | 36* | x | x | x
CC1(C)CC(=O)C2=C(C1)OC(N)=C(C#N)C2CCc1ccccc1 (stereo not given) | 1 | -1 | -16 | -3 | -7 | 32
Cc1ccc2[nH]c(O)c(N=NC(=O)c3ccc(NS(=O)(=O)c4cccs4)cc3)c2c1 | 1 | 0 | 6 | 58* | x | 4
Cc1ccc(-c2cc(C(=O)N/N=C/c3ccc([N+](=O)[O-])o3)c3ccccc3n2)o1 | -1 | -1 | -3 | x | x | x
CCCCC(=O)Nc1ccc(C(=O)NCc2ccncc2)cc1 | 0 | -1 | 0 | 7 | 15 | -10
COc1ccc(N/C=C2\CCc3ccccc3C2=O)cc1 | -3 | -1 | -22 | -31 | 56 | 83*
Cc1ccc(NS(=O)(=O)c2cc(C(=O)Nc3cccc(N(C)S(C)(=O)=O)c3)ccc2C)c(C)c1 | 6 | 0 | -8 | 1 | 3 | -3
O=C(CCN1C(=O)c2ccccc2S1(=O)=O)N1CCN(c2ccccc2)CC1 | -4 | -1 | 1 | -19 | -19 | -11
Cc1cc(C)c[n+](-c2nc3ccccc3nc2[N-]S(=O)(=O)c2ccc(Br)s2)c1 | 3 | 0 | 1 | 66* | -7 | 27
Nc1nn2c(-c3ccccc3)cc(=O)[nH]c2c1N=Nc1ccc(O)cc1 | 9 | 1 | 27* | 47 | 18 | 5
COC(=O)Oc1nsnc1N1CCOCC1 | 2 | 0 | 2 | -7 | -16 | 6
Cc1nc2scc(-c3ccc(C(C)(C)C)cc3)c2c(=O)n1N | 3 | 0 | -1 | -5 | -9 | 76*
CC(C)CC(=O)Nc1ccc(Nc2ccccc2)cc1 | 2 | 0 | -6 | -9 | -13 | 11
O=C(Nc1nnc(C2=COCCO2)o1)c1ccc(Cc2ccccc2)cc1 | -12 | 0 | -8 | -4 | 68* | 4
CC(C)C(=O)Nc1ccc(NC(=O)c2ccc(COc3ccccc3)cc2)cc1 | 0 | 1 | 16* | x | x | x
CCOC(=O)c1c(C)[nH]c(C)c1C(=O)CSc1nnc(-c2ccncc2)n1C | 0 | 0 | -1 | -16 | 65* | -8
CC(C)Cn1c(N)c(C(=O)COC(=O)c2ccc(Cl)cc2)c(=O)n(C)c1=O | 0 | 2 | -1 | -15 | 23 | 21
CC(C)CC(C(=O)NC1CCCC1)N(Cc1ccc2c(c1)OCO2)C(=O)c1snc(C(N)=O)c1N (stereo not given) | 3 | 0 | -1 | -10 | -6 | 81*
O=C(CNS(=O)(=O)c1ccc(C(=O)N2CCOCC2)cc1)N1CCOCC1 | 2 | 1 | 0 | -23 | 17 | 10

Screening data from PubChem BioAssay.
